Test results reported in paper PMC12789443 (Nature Communications, 2025).

Assays:
[1] = test system: E. coli ATCC25922 persister cells; assay: Killing efficacy on persister cells; type: cell-based; conditions: ampicillin 8×MIC
[2] = test system: E. coli ATCC25922; assay: Mice wound; type: in vivo; conditions: topical, 15 μL of 4 mg/mL every 4 h, 3 times
Method in brief: (§1)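 Female ICR mice (6–8 weeks), pentobarbital-anaesthetised (75 mg/kg ip), backs shaved; 6-mm full-thickness punch wounds. Bacteria grown in LB (37 °C, 9 h) and dropped onto wounds in saline: S. aureus 3 × 10^6 or E. coli 1 × 10^8 CFU/mL. Treatment in saline started 24 h post-infection; saline controls. Wound tissue excised 4 h after final application for CFU counts; n = 10.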

[3] = test system: S. aureus USA300 LAC; assay: In vitro bacterial killing kinetics; type: cell-based; conditions: exponential growth phase; PBGProOx20 2×MIC and 4×MIC, vancomycin 4×MIC
[4] = test system: S. aureus USA300 LAC biofilm; assay: Anti-biofilm assay; type: cell-based
[5] = test system: S. aureus USA300 LAC; assay: Mice wound; type: in vivo; conditions: topical, 15 μL of 4 mg/mL every 4 h, 3 times
Method in brief: as §1

[6] = test system: S. aureus USA300 LAC; assay: Mice subcutaneous infection model; type: in vivo; conditions: 4 mg/mL every 12 h, 3 times
[7] = test system: S. aureus USA300 LAC; assay: Mice meningitis model; type: in vivo; conditions: 40 mg/kg intraperitoneal daily, 6 times; saline 17%
[8] = test system: S. aureus USA300 persister cells; assay: Killing efficacy on persister cells; type: cell-based; conditions: ciprofloxacin 10×MIC
[9] = test system: S. aureus-PBGProOx20-P32, S. aureus-ciprofloxacin-P32; assay: Cross resistance; type: cell-based; conditions: 0.5×MIC, P32 bacteria tested against antibiotics
[10] = test system: E. coli ATCC25922; assay: Mice meningitis model; type: in vivo; conditions: 40 mg/kg intraperitoneal daily, 6 times; saline 17%
[11] = test system: E. coli ATCC25922; assay: Drug resistance study; type: cell-based; conditions: continuous treatment at 0.5×MIC
[12] = test system: E. coli-PBGProOx20-P32, E. coli-moxifloxacin-P32; assay: Cross resistance; type: cell-based; conditions: 0.5×MIC, P32 bacteria tested against antibiotics
[13] = test system: E. coli ATCC25922 biofilm; assay: Anti-biofilm assay; type: cell-based

CC1(C)S[C@@H]2[C@H](NC(=O)[C@H](N)c3ccccc3)C(=O)N2[C@H]1C(=O)O [Ampicillin, ampicillin]
persister cell viability under antibiotic [1]: maintained sustained viability

C[C@@H](O)[C@H]1C(=O)N2C(C(=O)O)=C(SCCN=CN)C[C@H]12 [Imipenem, imipenem]
reduction of bacteria in infected wounds [2]: 2.1 logs

CN[C@H](CC(C)C)C(=O)N[C@H]1C(=O)N[C@@H](CC(N)=O)C(=O)N[C@H]2C(=O)N[C@H]3C(=O)N[C@H](C(=O)N[C@H](C(=O)O)c4cc(O)cc(O)c4-c4cc3ccc4O)[C@H](O)c3ccc(c(Cl)c3)Oc3cc2cc(c3O[C@@H]2O[C@H](CO)[C@@H](O)[C@H](O)[C@H]2O[C@H]2C[C@](C)(N)[C@H](O)[C@H](C)O2)Oc2ccc(cc2Cl)[C@H]1O [Vancomycin, vancomycin]
eradication in time-killing kinetics [3]: unable to eradicate S. aureus | concentration eradicating mature biofilm [4]: poor anti-biofilm activity | reduction of bacteria in infected wounds [5]: 1.2 logs | reduction of bacterial load in infected skin [6]: less than 0.5 log CFU/g | survival rate, meningitis [7]: 50%

O=C(O)c1cn(C2CC2)c2cc(N3CCNCC3)c(F)cc2c1=O [ciprofloxacin]
persister cell viability under antibiotic [8]: maintained sustained viability | cross-resistance of bacteria treated for 32 passages [9]: acquired resistance to four quinolone antibiotics and ampicillin

C[C@@H](O)[C@H]1C(=O)N2C(C(=O)O)=C(S[C@@H]3CN[C@H](C(=O)N(C)C)C3)[C@H](C)[C@H]12 [meropenem]
survival rate, meningitis [10]: 100%

COc1c(N2C[C@@H]3CCCN[C@@H]3C2)c(F)cc2c(=O)c(C(=O)O)cn(C3CC3)c12 [moxifloxacin]
increase in MIC after 32 passages [11]: 32 fold | cross-resistance of bacteria treated for 32 passages [12]: acquired resistance to four quinolone antibiotics and ampicillin

colistin
concentration eradicating mature biofilm [13]: 256 ×MIC
